Experimental data taken from publication PMC10441411 (bioRxiv, 2023).
Each block holds one molecule with its values, some of them ahead of it. Peptide text beside a SMILES is read from it. * marks the point of attachment. Cbz = O=C(OCc1ccccc1)*

Columns and labels:
NR4A1 [1] = biological target: NR4A1 (Homo sapiens, UniProt P22736); assay: NR4A1 degradation in human cell lines by immunoblotting; format: cell-based; conditions: CHL-1 cells
Outline: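 CHL-1 and A375 human melanoma cells were grown in DMEM with 10% FBS and penicillin/streptomycin. Screening used 250 nM test compound for 16 h, read by immunoblot plus densitometry (n=2). A 16 h dose series gave the 50% degradation concentration. For pathway tests, CHL-1 were pretreated 10 min with 0.5 μM MG132 or 10 μM VHL 032, then exposed 16 h to DMSO or 500 nM. Lysates were made in RIPA with DTT.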

NR4A1 [2] = conditions: read-out: binding affinity of celastrol to NR4A1 (Kd); cited from earlier work
NR4A1 mRNA = NR4A1 mRNA by qPCR in CHL-1 cells; format: cell-based, human; conditions: 500 nM, time course, ACTB control
B16F10 melanoma = B16F10 melanoma syngeneic tumor growth; format: in vivo, mouse; conditions: WT mice; 1.8 mg/kg NR-V04 or 0.75 mg/kg celastrol i.p. twice a week from day 7
[3] = tested on: MC38 colon adenocarcinoma; assay: MC38 colon cancer syngeneic tumor growth; format: in vivo, mouse; conditions: WT mice; 1.8 mg/kg NR-V04 or 0.75 mg/kg celastrol i.p. twice a week from day 7
Outline: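 Mouse MC38 or Yummer1.7 cells (5 × 10^5) in PBS injected s.c. into 7–9-week-old WT or NSG hosts. Dosing started day 7 once tumors were palpable: test compound 1.8 mg/kg i.p. twice weekly, with celastrol 0.75 mg/kg (1.67 μmol/kg) in MC38 only. Vehicle was 50% phosal PG/45% miglyol 810N/5% polysorbate 80. Tumors were grown to 2 cm diameter endpoint.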

Sequence of NR4A1 (Homo sapiens, UniProt P22736) (P22736 whole entry): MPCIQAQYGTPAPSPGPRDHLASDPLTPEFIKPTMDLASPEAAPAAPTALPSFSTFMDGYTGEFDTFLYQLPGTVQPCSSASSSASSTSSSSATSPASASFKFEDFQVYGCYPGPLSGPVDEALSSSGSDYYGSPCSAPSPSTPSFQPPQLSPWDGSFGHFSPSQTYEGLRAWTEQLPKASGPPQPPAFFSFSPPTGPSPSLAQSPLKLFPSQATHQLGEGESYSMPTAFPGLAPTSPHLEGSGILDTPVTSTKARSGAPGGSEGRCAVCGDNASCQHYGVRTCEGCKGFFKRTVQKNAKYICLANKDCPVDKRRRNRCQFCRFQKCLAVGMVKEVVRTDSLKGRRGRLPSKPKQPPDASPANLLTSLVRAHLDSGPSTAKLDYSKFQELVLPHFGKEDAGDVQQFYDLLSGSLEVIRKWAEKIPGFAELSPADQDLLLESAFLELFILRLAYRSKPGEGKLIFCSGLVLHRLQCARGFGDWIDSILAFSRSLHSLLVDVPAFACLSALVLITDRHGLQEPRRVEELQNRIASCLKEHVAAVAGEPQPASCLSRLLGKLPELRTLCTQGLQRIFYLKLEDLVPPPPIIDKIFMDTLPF

effect of pretreatment on NR-V04-reduced NR4A1 protein level (NR4A1 [1]; 0.5 μM MG132 10 minutes, then 500 nM NR-V04 16 hours): effectively rescued
Compound: CC(C)C[C@@H](C=O)NC(=O)[C@H](CC(C)C)NC(=O)[C@H](CC(C)C)NC(=O)OCc1ccccc1 [MG132] (Cbz-Leu-Leu-Leu-aldehyde)

Compound: CC1=C(O)C(=O)C=C2C1=CC=C1[C@@]2(C)CC[C@@]2(C)[C@@H]3C[C@](C)(C(=O)O)CC[C@]3(C)CC[C@]12C [celastrol]
NR4A1 protein level, initial screening (NR4A1 [1]; 250 nM, 16 hours, immunoblotting and densitometry): did not alter
NR4A1 protein level (NR4A1 [1]; 16 hours, dose series): did not change
Kd (NR4A1 [2]): 290 nM
NR4A1 mRNA level (NR4A1 mRNA): increase in NR4A1 mRNA levels after 2 hrs
tumor growth, B16F10 melanoma (B16F10 melanoma): increased growth
tumor growth, MC38 model [3]: failed to inhibit tumor growth

effect of pretreatment on NR-V04-induced degradation of NR4A1 (NR4A1 [1]; 10 μM VHL 032 10 minutes, then 500 nM NR-V04 16 hours): prevented
Compound: CC(=O)N[C@H](C(=O)N1C[C@H](O)C[C@H]1C(=O)NCc1ccc(-c2scnc2C)cc1)C(C)(C)C [VHL-032]
